Assay results: ChEMBL document CHEMBL3124843, “Synthesis, cytostatic, antimicrobial, and anti-HCV activity of 6-substituted 7-(het)aryl-7-deazapurine ribonucleosides” (J Med Chem, 2014)
Active and inactive are the calls of the source. No rule for the calls is given here.

Legend:
[1] = tested on: Enterococcus faecalis; experiment: Antibacterial activity against Enterococcus faecalis CCM 4224 after 24 hrs; assay type: functional, organism-based
[2] = Cytotoxicity against human HuH7 cells infected with Hepatitis C virus subtype 2a; assay type: cell-based, Huh-7
[3] = tested on: Staphylococcus haemolyticus; experiment: Antibacterial activity against methicillin-resistant Staphylococcus haemolyticus A/16568 after 24 hrs; assay type: functional, organism-based
[4] = Cytotoxicity against human HuH7 cells infected with Hepatitis C virus subtype 1b; assay type: cell-based, Huh-7
[5] = tested on: CCRF-CEM; experiment: Cytostatic activity against human CCRF-CEM cells after 72 hrs by MTT assay; assay type: functional, cell-based
Procedure, shortened: (§1)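 IC50 is the concentration that cuts cell growth by 50%, read by quantitative metabolic MTT staining after a 3-day treatment. The resistant sublines were made by raising the concentration of the cytotoxic drug step by step. CEM-DNR-bulk (daunorubicin-selected) stably overexpresses mrp-1. K562-TAX (paclitaxel-selected) expresses only mdr-1. HCT116p53−/− carries null p53 alleles. BJ and MRC-5 are nonmalignant fibroblasts.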

[6] = tested on: Staphylococcus aureus; experiment: Antibacterial activity against Staphylococcus aureus CCM 3953 after 24 hrs; assay type: functional, organism-based
[7] = tested on: K562; experiment: Cytostatic activity against paclitaxel-resistant human K562 cells after 72 hrs by MTT assay; assay type: functional, cell-based; settings: K562, 72 h; procedure, shortened: as §1
[8] = tested on: Escherichia coli; experiment: Antibacterial activity against Escherichia coli CCM 3954 after 24 hrs; assay type: functional, organism-based
[9] = tested on: Pichia kudriavzevii; experiment: Antifungal activity against Candida crusei after 48 hrs; assay type: functional, organism-based
[10] = tested on: HCT-116; experiment: Cytostatic activity against human HCT116 cells after 72 hrs by MTT assay; assay type: functional, cell-based; settings: HCT-116, 72 h; procedure, shortened: as §1
[11] = tested on: Pseudomonas aeruginosa; experiment: Antibacterial activity against multi-resistant Pseudomonas aeruginosa A/16575 after 24 hrs; assay type: functional, organism-based
[12] = tested on: MRC5; experiment: Cytostatic activity against human MRC5 cells after 72 hrs by MTT assay; assay type: ADME, cell-based; settings: MRC5, 72 h; procedure, shortened: as §1
[13] = tested on: Staphylococcus aureus; experiment: Antibacterial activity against methicillin-resistant Staphylococcus aureus MRSA 4591 after 24 hrs; assay type: functional, organism-based
[14] = tested on: Candida albicans; experiment: Antifungal activity against Candida albicans after 48 hrs; assay type: functional, organism-based
[15] = tested on: Candida parapsilosis; experiment: Antifungal activity against Candida parapsilosis after 48 hrs; assay type: functional, organism-based
[16] = tested on: Hepatitis C virus; experiment: Antiviral activity against Hepatitis C virus subtype 2a infected in human HuH7 cells; assay type: functional, organism-based, Hepacivirus hominis; settings: genotype 2a, Huh-7
[17] = tested on: HCT-116; experiment: Cytostatic activity against p53-deficient human HCT116 cells after 72 hrs by MTT assay; assay type: functional, cell-based; settings: HCT-116, 72 h; procedure, shortened: as §1
[18] = tested on: A549; experiment: Cytostatic activity against human A549 cells after 72 hrs by MTT assay; assay type: functional, cell-based; settings: A549, 72 h; procedure, shortened: as §1
[19] = Antiproliferative activity against human HeLaS3 cells after 72 hrs by XTT assay; assay type: functional, cell-based; settings: HeLa S3, 72 h
Procedure, shortened: (§2)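 Antiproliferative test on HL-60 promyelocytic leukemia and HeLa S3 cervical carcinoma cells growing in liquid suspension.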

[20] = tested on: BJ; experiment: Cytostatic activity against human BJ cells after 72 hrs by MTT assay; assay type: ADME, cell-based; procedure, shortened: as §1
[21] = tested on: K562; experiment: Cytostatic activity against human K562 cells after 72 hrs by MTT assay; assay type: functional, cell-based; settings: K562, 72 h; procedure, shortened: as §1
[22] = Cytostatic activity against human CEM-DNR-bulk cells after 72 hrs by MTT assay; assay type: functional, cell-based; procedure, shortened: as §1
[23] = tested on: Escherichia coli; experiment: Antibacterial activity against multi-resistant Escherichia coli C/16702 after 24 hrs; assay type: functional, organism-based
[24] = tested on: Pseudomonas aeruginosa; experiment: Antibacterial activity against Pseudomonas aeruginosa CCM 3955 after 24 hrs; assay type: functional, organism-based
[25] = tested on: Candida tropicalis; experiment: Antifungal activity against Candida tropicalis after 48 hrs; assay type: functional, organism-based
[26] = tested on: Hepatitis C virus; experiment: Antiviral activity against Hepatitis C virus subtype 1b infected in human HuH7 cells; assay type: functional, organism-based, Hepacivirus hominis; settings: genotype 1b, Huh-7
[27] = tested on: HL-60; experiment: Antiproliferative activity against human HL60 cells after 72 hrs by XTT assay; assay type: functional, cell-based; settings: HL-60, 72 h; procedure, shortened: as §2
[28] = tested on: HepG2; experiment: Antiproliferative activity against human HepG2 cells after 72 hrs by XTT assay; assay type: functional, cell-based; settings: HepG2, 72 h

Compound	Activity [1]	Activity [3]	CC50 [4]	IC50 [5]	Activity [6]	IC50 [7]	Activity [8]	Activity [9]	IC50 [10]	Activity [11]	IC50 [12]	Activity [13]	Activity [14]	Activity [15]	IC50 [17]	IC50 [18]	IC50 [19]	IC50 [20]	IC50 [21]	IC50 [22]	also measured
Nc1ncnc2c1c(-c1ccco1)cn2[C@@H]1O[C@H](CO)[C@@H](O)[C@H]1O	inactive	inactive	> 44 µM	0.04 µM	inactive	0.05 µM	inactive	inactive	0.03 µM	inactive	36.5 µM	inactive	inactive	inactive	0.17 µM	0.03 µM	0.05 µM	18.3 µM	0.04 µM	0.21 µM	CC50 [2]: > 44 µM; EC50 [16]: > 44 µM; Activity [23]: inactive; Activity [24]: inactive; Activity [25]: inactive; EC50 [26]: > 44 µM
COc1nc(N)nc2c1c(-c1ccoc1)cn2[C@@H]1O[C@H](CO)[C@@H](O)[C@H]1O	inactive	inactive	> 44 µM	> 20 µM	inactive	> 20 µM	inactive	inactive	> 20 µM	inactive	> 100 µM	inactive	inactive	inactive	> 20 µM	> 20 µM	> 20 µM	> 100 µM	> 20 µM	> 20 µM	IC50 [27]: > 20 µM; IC50 [28]: > 20 µM; Activity [23]: inactive; Activity [24]: inactive; Activity [25]: inactive; EC50 [26]: 19.7 µM
Nc1nc2c(c(-c3cccs3)cn2[C@@H]2O[C@H](CO)[C@@H](O)[C@H]2O)c(=O)[nH]1	inactive	inactive	> 44 µM	> 20 µM	inactive	16.8 µM	inactive	inactive	> 20 µM	inactive	> 100 µM	inactive	inactive	inactive	19.8 µM	> 20 µM	> 20 µM	> 100 µM	> 20 µM	> 20 µM	IC50 [27]: > 20 µM; IC50 [28]: > 20 µM; Activity [23]: inactive; Activity [24]: inactive; Activity [25]: inactive; EC50 [26]: 18.8 µM
